Results from article PMC3078945 (Clinical cancer research : an official journal of the …, 2011).
“Also recorded” adds a separate entry of the source. Read-outs that look alike come from different tables or passages of the source.

Tests used:
[1] = Safingol plasma pharmacokinetics in the phase I trial; assay type: in vivo, human; details: for dose dependence of safingol PK parameters (Cmax, AUC): safingol 60–930 mg/m^2
How it was run: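 Safingol was an egg-phospholipid/dextrose/lactic acid emulsion diluted to 1 mg/ml in saline and infused IV over 60–120 min at 60–930 mg/m2. […] Assay was HPLC-MS/MS with non-compartmental analysis.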

[2] = tested on: sphingosine-1-phophate (S1P) levels; experiment: Pharmacodynamics: plasma S1P levels after safingol; assay type: in vivo, human; details: for effect on S1P in plasma: across dose cohorts
How it was run: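 Levels 1 h and 4 h after safingol were normalized to pre-treatment levels, with patients grouped by dose cohort. Values are cohort means with standard error.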

advanced solid tumors = experiment: Antitumor activity; assay type: in vivo, human
[3] = tested on: patients with advanced solid tumors; details: for AST/ALT G2 (number of patients) / Fatigue G4 (number of patients) / Hyponatremia G2 (number of patients) / Hyponatremia G3 (number of patients) / Hyponatremia G4 (number of patients) / Lymphopenia G2 (number of patients) / Lymphopenia G3 (number of patients) / Lymphopenia G4 (number of patients) / Nausea/vomiting G2 (number of patients) / Nausea/vomiting G3 (number of patients): cycle 1
[4] = target: sphingosine kinase 1 (SphK); details: cited from earlier work
Protein Kinase C = details: PKC; cited from earlier work
patients = details: cited from earlier work
[5] = cited from earlier work
solid tumor cells = details: safingol alone; cited from earlier work
[6] = cited from earlier work; remark: listed apart in the source
xenograft = details: cited from earlier work
mice = details: mouse, in vivo; cited from earlier work
[7] = cohorts 8–10, safingol 750–930 mg/m^2
[8] = safingol + cisplatin, 6 patients
[9] = safingol + cisplatin, 37 patients evaluable
[10] = cohort 1 (safingol 60, cisplatin 75 mg/m^2), N=4
[11] = cohort 2 (safingol 120, cisplatin 75 mg/m^2), N=3
[12] = cohort 3 (safingol 240, cisplatin 75 mg/m^2), N=3
[13] = cohort 4 (safingol 240, cisplatin 60 mg/m^2), N=6
[14] = cohort 5 (safingol 360, cisplatin 60 mg/m^2), N=3
[15] = cohort 6 (safingol 480, cisplatin 60 mg/m^2), N=3
[16] = cohort 7 (safingol 600, cisplatin 60 mg/m^2), N=3
[17] = cohort 8 (safingol 750, cisplatin 60 mg/m^2), N=6
[18] = cohort 9 (safingol 930, cisplatin 60 mg/m^2), N=6
[19] = cohort 10 (safingol 840, cisplatin 60 mg/m^2), N=6

## CCCCCCCCCCCCCCC[C@H](O)[C@@H](N)CO [Safingol, (2S,3S)-2-amino-1,3-octadecanediol]
[1]; cohorts 1–7, listed as S
  pharmacokinetic interaction of safingol with cisplatin (day 1 vs day 8): no significant interaction
[1]; [7]
  duration of safingol concentration over 20 µM: < 1 h
  time safingol levels of at least 5 µM persist after treatment: at least 4 hours
[1]; human, plasma, intravenous, Mean day 1 safingol AUC, safingol 600 – 930 mg/m^2
  AUC: 102 to 110 µM·h
[1]; human, plasma, intravenous, Mean day 1 safingol Cmax, safingol 600 – 930 mg/m^2
  Cmax: 23900 to 26800 nM
[1]; on average
  increase in AUC per 100 mg/m^2 increase in safingol dose: 10 µM·h
  increase in Cmax per 100 mg/m^2 increase in safingol dose: 3000 nM
[1]
  dose dependence of safingol PK parameters (Cmax, AUC): increased in a linear and dose-proportional manner; also recorded: increased linearly with dose
[1]; listed as S
  dose dependence of safingol PK parameters (Cmax, AUC): linear throughout the dose range
[2]
  effect on S1P in plasma: dose-dependent decreases; also recorded: significant decreases
[2]; listed as S
  effect on S1P in plasma: dose-dependent reduction
[2]; safingol 930 mg/m^2, p = 0.001
  time dependence of S1P levels: lower 4 hours post-treatment than at 1 hour post-treatment
[2]; safingol doses of over 750 mg/m^2, p < 0.001
  decrease of S1P levels relative to pre-treatment: about half
Advanced solid tumors; other patient with adrenal cortical cancer
  duration of stable disease: 7.2 m
Advanced solid tumors; [8]
  average duration of stable disease: 3.3 m
  range of duration of stable disease: 1.8 – 7.2 m
Advanced solid tumors; safingol + cisplatin, 6 patients, listed as S
  average duration of stable disease: 3.3 months
Advanced solid tumors; [9]
  best response: stable disease
  number of patients with stable disease: 6
[3]; MTD cohort
  upper limit of the 95% posterior interval of DLT rate: 40%
[3]; cohort 10, 1/6
  DLT rate for the MTD cohort: 17%
[3]; current study, careful monitoring
  hemolysis: no hemolysis was observed in any patient
[3]; [10]
  AST/ALT G2 (number of patients): 0
  Fatigue G4 (number of patients): 0
  Hyponatremia G2 (number of patients): 0
  Hyponatremia G3 (number of patients): 1
  Hyponatremia G4 (number of patients): 0
  Lymphopenia G2 (number of patients): 0
  Lymphopenia G3 (number of patients): 1
  Lymphopenia G4 (number of patients): 0
  Nausea/vomiting G2 (number of patients): 0
  Nausea/vomiting G3 (number of patients): 0
[3]; [11]
  AST/ALT G2 (number of patients): 0
  Fatigue G4 (number of patients): 0
  Hyponatremia G2 (number of patients): 0
  Hyponatremia G3 (number of patients): 0
  Hyponatremia G4 (number of patients): 0
  Lymphopenia G2 (number of patients): 0
  Lymphopenia G3 (number of patients): 1
  Lymphopenia G4 (number of patients): 0
  Nausea/vomiting G2 (number of patients): 1
  Nausea/vomiting G3 (number of patients): 0
[3]; [12]
  AST/ALT G2 (number of patients): 0
  Fatigue G4 (number of patients): 0
  Hyponatremia G2 (number of patients): 0
  Hyponatremia G3 (number of patients): 1
  Hyponatremia G4 (number of patients): 0
  Lymphopenia G2 (number of patients): 0
  Lymphopenia G3 (number of patients): 0
  Lymphopenia G4 (number of patients): 0
  Nausea/vomiting G2 (number of patients): 3
  Nausea/vomiting G3 (number of patients): 0
[3]; [13]
  AST/ALT G2 (number of patients): 1
  Fatigue G4 (number of patients): 0
  Hyponatremia G2 (number of patients): 0
  Hyponatremia G3 (number of patients): 0
  Hyponatremia G4 (number of patients): 0
  Lymphopenia G2 (number of patients): 0
  Lymphopenia G3 (number of patients): 3
  Lymphopenia G4 (number of patients): 0
  Nausea/vomiting G2 (number of patients): 0
  Nausea/vomiting G3 (number of patients): 0
[3]; [14]
  AST/ALT G2 (number of patients): 1
  Fatigue G4 (number of patients): 0
  Hyponatremia G2 (number of patients): 0
  Hyponatremia G3 (number of patients): 0
  Hyponatremia G4 (number of patients): 0
  Lymphopenia G2 (number of patients): 0
  Lymphopenia G3 (number of patients): 1
  Lymphopenia G4 (number of patients): 0
  Nausea/vomiting G2 (number of patients): 0
  Nausea/vomiting G3 (number of patients): 0
[3]; [15]
  AST/ALT G2 (number of patients): 0
  Fatigue G4 (number of patients): 0
  Hyponatremia G2 (number of patients): 0
  Hyponatremia G3 (number of patients): 0
  Hyponatremia G4 (number of patients): 0
  Lymphopenia G2 (number of patients): 0
  Lymphopenia G3 (number of patients): 0
  Lymphopenia G4 (number of patients): 0
  Nausea/vomiting G2 (number of patients): 0
  Nausea/vomiting G3 (number of patients): 0
[3]; [16]
  AST/ALT G2 (number of patients): 0
  Fatigue G4 (number of patients): 0
  Hyponatremia G2 (number of patients): 0
  Hyponatremia G3 (number of patients): 0
  Hyponatremia G4 (number of patients): 0
  Lymphopenia G2 (number of patients): 0
  Lymphopenia G3 (number of patients): 0
  Lymphopenia G4 (number of patients): 0
  Nausea/vomiting G2 (number of patients): 0
  Nausea/vomiting G3 (number of patients): 0
[3]; [17]
  AST/ALT G2 (number of patients): 1
  Fatigue G4 (number of patients): 0
  Hyponatremia G2 (number of patients): 0
  Hyponatremia G3 (number of patients): 0
  Hyponatremia G4 (number of patients): 0
  Lymphopenia G2 (number of patients): 0
  Lymphopenia G3 (number of patients): 0
  Lymphopenia G4 (number of patients): 0
  Nausea/vomiting G2 (number of patients): 0
  Nausea/vomiting G3 (number of patients): 0
[3]; [18]
  AST/ALT G2 (number of patients): 1
  Fatigue G4 (number of patients): 0
  Hyponatremia G2 (number of patients): 0
  Hyponatremia G3 (number of patients): 1
  Hyponatremia G4 (number of patients): 0
  Lymphopenia G2 (number of patients): 0
  Lymphopenia G3 (number of patients): 2
  Lymphopenia G4 (number of patients): 0
  Nausea/vomiting G2 (number of patients): 0
  Nausea/vomiting G3 (number of patients): 0
[3]; [19]
  AST/ALT G2 (number of patients): 0
  Fatigue G4 (number of patients): 0
  Hyponatremia G2 (number of patients): 0
  Hyponatremia G3 (number of patients): 2
  Hyponatremia G4 (number of patients): 0
  Lymphopenia G2 (number of patients): 0
  Lymphopenia G3 (number of patients): 0
  Lymphopenia G4 (number of patients): 0
  Nausea/vomiting G2 (number of patients): 1
  Nausea/vomiting G3 (number of patients): 0
[3]; exceeded the MTD
  maximum administered dose: 930 mg/m^2
[3]; in combination with cisplatin
  DLT from safingol (principal DLT): hepatic enzyme elevation
[3]; in vivo
  overall tolerability of the drug combination: well tolerated with no major increase in toxicities over those of cisplatin alone
[3]; safingol over 120 min with cisplatin 60 mg/m^2, every 3 weeks
  maximum tolerated dose (MTD): 840 mg/m^2
[3]; with cisplatin 60 mg/m^2, every 3 weeks
  recommended phase 2 dose: 840 mg/m^2
[4]; SphK
  Ki: 5 µM
[4]; competitive inhibitor of SphK
  Ki: ~5 µM
Protein Kinase C
  Ki: 33 µM
patients; phase I study with doxorubicin
  safingol-associated toxicity: a single episode of grade 1 hemolysis
patients; safingol doses not exceeding 120 mg/m^2 with doxorubicin
  hepatic toxicity: no hepatic toxicity was observed
patients; safingol up to 120 mg/m^2 every three weeks with doxorubicin
  dose-limiting toxicity: no dose-limiting toxicity observed
[5]; phase I study with doxorubicin
  pharmacokinetic interaction with doxorubicin: No significant pharmacokinetic interaction
[5]; read-out: mean Cmax, safingol 60 mg/m^2, study of safingol and doxorubicin
  Cmax: 1300 nM
Solid tumor cells
  cell death mechanism: induces cell death by autophagy
[6]
  effect on in vitro antitumor effect of doxorubicin, cisplatin and mitomycin C: increases the in vitro antitumor effect
xenograft
  effect on antitumor activity of cisplatin in xenografts: can increase the antitumor activity of cisplatin without increasing toxicity
mice
  hepatic toxicity in mice: increases in ALT and histological changes consistent with hepatocyte autophagy
